Sampled rows, rich in hits. Any-hit rate of the full collection: about 2.3%.
TAAR1 antagonist: antagonists of human TAAR1. Q96RJ0. CHO RD-HGA16 TAAR1, Fluo-8 calcium fluorescence, antagonist. inhibition, % at 3 µM. 1.5% of 360,000 active. AID 624466;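 active means inhibition above a per-plate cutoff, the mean inhibition of test compounds on that plate plus 3 SD, cut at about 49% in these data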
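Material: RD-HGA16 CHO cells with stable hTAAR1 and Gα16; Dosing: single nominal final test compound concentration of 3 µM; Schedule: seeding 17-24 h prior, 75-min 37 °C, 30-min RT dye loading; Detection: kinetic Fluo-8 calcium fluorescence measurement; Measure: % inhibition from peak post-agonist over basal fluorescence ratio; Benchmarks: vehicle and agonist controls.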
V1aR counter: V1a receptor agonism, counter-screen for OXTR agonists | P37288 | CHO-V1R cells, Fluo-8 calcium fluorescence, agonist mode; 0% DMSO, 100% 3 nM vasopressin | activation, % at 3 µM | 0.25% of 320,000 active | AID 2797;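 active means activation above the mean activation of all tested compounds plus 3 SD, per screening run, cut at about 20% in these data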;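 further: signal is peak over basal fluorescence ratio across a 100 second FLIPR read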
OXTR potentiator: human OXTR potentiation. P30559. CHO-OTR cells, Fluo-8 calcium fluorescence, potentiator mode; 0% = oxytocin EC15, 100% = EC100. activation, % at 3 µM. 0.061% of 320,000 active;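 active means activation above that plate's cutoff, the mean activation of tested compounds plus 3 SD, cut at about 6.6% in these data, passing the limit was not always enough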
Target sequence (P30559 whole entry, looked up): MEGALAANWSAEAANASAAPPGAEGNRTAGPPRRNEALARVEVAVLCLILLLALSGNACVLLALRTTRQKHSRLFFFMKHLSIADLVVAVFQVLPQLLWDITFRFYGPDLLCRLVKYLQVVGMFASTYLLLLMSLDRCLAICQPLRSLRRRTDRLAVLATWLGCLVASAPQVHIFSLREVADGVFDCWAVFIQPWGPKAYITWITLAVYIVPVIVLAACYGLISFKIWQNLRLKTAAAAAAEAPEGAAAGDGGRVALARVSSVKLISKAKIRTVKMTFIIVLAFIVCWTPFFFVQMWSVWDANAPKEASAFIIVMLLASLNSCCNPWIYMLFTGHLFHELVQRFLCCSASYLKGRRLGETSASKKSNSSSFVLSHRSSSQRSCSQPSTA
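Assay system: CHO cell line stably expressing human OTR | Also added: Oxytocin at about EC15, sub-maximal agonist stimulus | Times: Compound 6 min at room temperature before oxytocin, 100 s read | Measured by: Fluo-8 intracellular calcium fluorescence, ex 470-495, em 515-575 nm | Controls: EC15 oxytocin alone as 0%, 75 nM oxytocin as 100%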
OXTR ag: agonists of human oxytocin receptor | CHO-OTR cells, Fluo-8 calcium fluorescence; normalized: DMSO 0%, oxytocin 100% | activation, % at 3 µM | 0.32% of 320,000 active | AID 2435;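 active means activation above the mean of all tested compounds plus 3 SD, cutoff set per screening run, cut at about 20% in these data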;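 further: peak over basal fluorescence ratio from a 100 s FLIPR kinetic read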
TAAR1 agonist: human TAAR1 agonism; CHO RD-HGA16 TAAR1, Fluo-8 calcium fluorescence; vehicle wells 0%, saturating PEA agonist 100%; AID 624467; 0.99% of 360,000 active; activation, % at 3 µM;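 active means activation above the mean activation of all test compounds in the run plus 3 SD, cut at about 38% in these data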
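System: CHO RD-HGA16 cells carrying human TAAR1 plus Gα16; Incubation: 17-24 h seeding, 75 min 37 °C dye, 30 min RT; Measured by: Fluo-8 fluorescence, 5 s baseline then 140 s kinetic read; Control set: DMSO and PEA EC100; Replication: single well for each compound.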
TAAR1 ag conf: confirmation of human TAAR1 agonists | CHO RD-HGA16 TAAR1, Fluo-8 calcium fluorescence; scaled: DMSO 0%, maximal phenethylamine 100% | 82% of 2,400 active | shares compounds with TAAR1 agonist | activation, % at 3 µM;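 active means activation above a cutoff set at the run's mean compound activation plus 3 SD, cut at about 39% in these data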
Ga16 ag counter: nonselective agonist in parental cells, TAAR1 agonist counter-screen | shares compounds with TAAR1 agonist | CHO-Ga16 parental, Fluo-8 calcium fluorescence; normalized to maximal ATP response, DMSO zero | activation, % at 3 µM | 50% of 2,400 active | AID 651787;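 active means activation above the run cutoff, the mean activation over all tested wells plus 3 SD, cut at about 12% in these data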
TAAR1 desens: counter-screen for human TAAR1 agonists: agonists that desensitize TAAR1. inhibition, % at 3 µM. AID 651951. shares compounds with TAAR1 agonist. CHO RD-HGA16 hTAAR1, Fluo-8 calcium, beta-PEA response inhibition. 46% of 2,400 active;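 active means inhibition above the run cutoff, the mean inhibition of all test compounds plus 3 SD, cut at about 49% in these data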;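 further: beta-PEA stimulus applied at its EC80; loss of beta-PEA calcium signal after compound pretreatment read as receptor desensitization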
Ga16 nonsel ant: nonselective Ga16 antagonist in TAAR1 agonist counter-screen; CHO-Ga16 ATP-induced calcium, Fluo-8 fluorescence; shares compounds with TAAR1 agonist; AID 651952; inhibition, % at 3 µM; 39% of 2,400 active;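 active means inhibition above the plate's mean compound inhibition plus 3 SD, computed per plate, cut at about 22% in these data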
A number is an active result; . = inactive; / = no result shown.

SMILES	TAAR1 antagonist	V1aR counter	OXTR potentiator	OXTR ag	TAAR1 agonist	TAAR1 ag conf	Ga16 ag counter	TAAR1 desens	Ga16 nonsel ant
CCc1cc(=O)oc2cc(C)c(CN3CCCC(C)C3)c(O)c12 (configuration not stated)	.	.	.	.	51	82	.	.	.
N#C[C@H](N)[C@H]1O[C@@H](n2ccc(=O)[nH]c2=O)[C@H](O)[C@@H]1O	.	/	/	/	.	/	/	/	/
COc1ccc(NC(=S)N2CCc3ccccc3C2)cc1OC	/	.	.	.	/	/	.	/	.
O=C(CN1CCN(c2ccccc2)CC1)Nc1ccccc1C(=O)NCCc1ccccc1	87.9	/	/	/	76.3	81.9	.	75.1	32.0
CC1=C(C)CC(C(=O)NCCc2ccccc2)C(C(=O)O)C1 (configuration not stated)	91.0	.	.	.	81.0	105.1	.	83.7	.
CC1(c2ccc(Cl)cc2)NC(=O)N(CC(=O)N2CCc3ccccc32)C1=O (configuration not stated)	73	28	.	40	97	114	74	77	55
COc1ccc(/C=N/OCC(=O)NC(c2ccccc2)c2ccccc2)c(OC)c1	.	.	.	.	.	/	/	/	/
Cc1nn(C)cc1C=NCCOCc1ccccc1	.	.	.	.	43.7	66.1	.	.	.
Oc1ccc(C=NCCc2ccccc2)cc1	/	.	.	.	/	/	.	/	.
COCCN1C(=O)[C@H]2C[C@@]13O[C@H](C1CCCCC1)N=C3CC1c3ccccc3C[C@@]12C (some centres not stated)	.	/	/	/	.	/	/	/	/
CCCCCCn1c(=O)n2n(c1=O)[C@@H]1CN(S(=O)(=O)c3ccc(C)cc3)C[C@]1(O)[C@@H](OC(=O)NCc1ccco1)C2	.	/	/	/	.	/	/	/	/
Cc1cnc(C(=O)OCC(=O)c2ccc(-c3ccccc3)cc2)cn1	.	.	.	.	.	/	/	/	/
COc1ccc(OC)c(CCNC(=O)c2ccc(CS(=O)Cc3cccc(Cl)c3)o2)c1 (configuration not stated)	.	.	.	.	.	/	/	/	/
COc1ccc(C2c3[nH]c4ccccc4c3C[C@H]3C(=O)N(CCCO)CC(=O)N23)cc1OC (some centres not stated)	.	.	.	.	.	/	/	/	/
CC(C)(C)c1ccc(C2(C)NC(=O)N(CC(=O)c3ccc[nH]3)C2=O)cc1 (configuration not stated)	.	.	.	.	56	.	13	.	.
Cn1ccnc1C1CCCCN1C(=O)c1cc(COc2ccc(F)cc2F)on1 (configuration not stated)	.	.	.	.	56	.	.	.	.
CCc1nc(SCC(=O)Nc2ccc(F)cc2)c2c(=O)n(C)c(=O)n(C)c2n1	.	.	.	.	.	/	/	/	/
Cc1nn(Cc2ccccc2Cl)c(C)c1NC(=O)c1cc(-c2ccc(F)cc2)on1	63	.	.	.	55	.	.	53	26
COCc1cc(N2CCNC[C@@H]2C)ccc1N1CCS(=O)(=O)CC1	.	/	/	/	.	/	/	/	/
COc1ccc(OCC(=O)N2CCc3ccccc3C2)cc1	/	.	.	.	/	/	.	/	.
CC(Oc1ccc(F)cc1)C(=O)Nc1cccc(S(=O)(=O)N(C)c2ccccc2)c1 (configuration not stated)	.	/	/	/	.	/	/	/	/
CC1(C)CCCN(C(=O)c2coc(=O)c(Br)c2)C1	76	/	/	/	79	100	.	95	.

Source: PubChem (The Scripps Research Institute Molecular Screening Center)
